# Compound activity from PubChem BioAssay.
# Shown are actives, neighbours in structure and some others; about 9.2% of the full set was active somewhere.
# ERa SRC1 inh: ERα–SRC-1 coactivator interaction inhibitors, primary screen, biochemical, TR-FRET, ERα LBD, estradiol-bound | TR-FRET ER-alpha LBD / SRC-1 peptide | inhibition, % at 25.6 µM | 1.7% of 86,000 active; in the data active = inhibition above about 50%;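 also: 0% = receptor plus peptide control and 100% = peptide only without receptor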
# Target sequence (P03372 whole entry, looked up, the tested form may be a part): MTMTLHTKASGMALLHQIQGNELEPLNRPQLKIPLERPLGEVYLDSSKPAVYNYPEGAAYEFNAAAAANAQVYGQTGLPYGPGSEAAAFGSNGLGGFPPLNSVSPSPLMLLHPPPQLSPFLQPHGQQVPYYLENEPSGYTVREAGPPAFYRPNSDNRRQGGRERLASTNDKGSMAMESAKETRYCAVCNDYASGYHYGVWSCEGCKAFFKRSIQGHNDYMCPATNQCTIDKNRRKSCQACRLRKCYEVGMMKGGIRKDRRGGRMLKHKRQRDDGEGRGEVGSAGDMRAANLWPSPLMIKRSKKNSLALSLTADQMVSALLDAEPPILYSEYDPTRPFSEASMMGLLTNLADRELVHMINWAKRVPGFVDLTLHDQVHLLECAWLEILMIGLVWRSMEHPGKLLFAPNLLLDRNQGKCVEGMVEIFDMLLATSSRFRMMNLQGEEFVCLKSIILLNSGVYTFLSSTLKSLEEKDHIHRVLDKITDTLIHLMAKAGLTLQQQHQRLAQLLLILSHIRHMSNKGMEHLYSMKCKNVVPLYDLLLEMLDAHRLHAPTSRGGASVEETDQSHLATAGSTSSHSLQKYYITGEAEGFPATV
# Fibroblast inh: antiproliferative effect on LL 47 fibroblasts – human, LL 47 cells, CellTiter-Glo luminescence, primary screen; LL 47 human lung fibroblast viability, ATP luminescence; hits give low values; viability, % at 10 µM; 1.1% of 85,000 active; AID 719, 2007;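 active = viability at or below 50% in the single dose screen; inactive = viability above 50%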;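 also: compound exposure lasted 72 h before the ATP readout; 100% = median luminescence of untreated cell-only wells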
#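 Test system: LL 47 human lung fibroblasts; Quantity: 1,150 cells/well; Buffer or medium: IMEM plus 15% FBS; Dosing: tenfold compound dosing solution, DMSO at 0.1%; Timing: overnight cell rest, 72 h compound treatment at 37 °C; Detection: ATP-based CellTiter-Glo luminescent readout; Read-out basis: viability percentage against median untreated-cell control; Controls: cell-only wells, no compound.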
# H69AR inhibit: proliferation blockers of H69AR lung cancer cells, primary screen, cell-based, human, 86K library; AID 598, 2007; 6% of 85,000 active; viability, % at 10 µM; H69AR lung tumor viability, ATP luminescence, 72 h; hits give low values;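 active = viability at or below 40%; inactive = viability above 40%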;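 also: multidrug resistant small cell line overexpressing MRP-1 efflux transporter; 100% = mean luminescence of untreated control wells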
# ERa coact pot: enhancers of ERα–SRC-1 coactivator binding, primary screen, biochemical, TR-FRET, ERα LBD, low estradiol; Estrogen receptor (Homo sapiens), P03372; TR-FRET ERalpha-LBD/SRC-Cy5 coactivator binding, 2 h; 100 = basal binding, no effect; 1.3% of 86,000 active; coactivator binding (% of control), % at 25.6 µM; in the data active = activity above about 200%;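 also: binding measured in presence of low estradiol as agonist stimulus; 0% = peptide alone without receptor and 100% = receptor with peptide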
# ERb coact inh: inhibitors of ERβ-SRC1 coactivator interaction, primary screen, biochemical, TR-FRET, ERβ LBD, SRC-1 peptide. 1.3% of 86,000 active. TR-FRET ER-beta LBD / SRC1-Cy5 peptide binding; receptor agonist-loaded with 1 µM estradiol. Estrogen receptor beta (Homo sapiens), Q92731. inhibition, % at 25.6 µM;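 active = compounds whose percent inhibition of the receptor-coactivator binding signal exceeds about 50% in the single-dose screen, limit read from the data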;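 also: 0% = receptor plus peptide wells without compound and 100% = peptide-only wells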
# HUVEC prolif 384: inhibitors of HUVEC proliferation, primary screen, cell-based, 384-well; CellTiter-Glo luminescence, 72 h; hits give low values; viability, % at 10 µM (by protocol); 1.1% of 86,000 active;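 active = viability at or below 30%; inactive = viability above 30%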;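 also: 100% = median luminescence of DMSO-only cell control wells on each plate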
# The depositor's hits bear a star; nt = no result given; [ ] = another dose, or the depositor's remark.
SMILES,ERa SRC1 inh,Fibroblast inh,H69AR inhibit,ERa coact pot,ERb coact inh,HUVEC prolif 384
COC(=O)c1ccc(OCC2c3cc(OC)c(OC)cc3CCN2C(=O)c2ccco2)cc1 (configuration not stated),1,97,nt,110,2,75
CCN(CC)c1ccc(C2Nc3cccc4cccc(c34)N2)c(O)c1,-8,97,19*,90,5,74
c1cncc(-c2nnc(-c3ccco3)o2)c1,-5,106,100,89,-6,94
CCOC(=O)c1[nH]c2ccc(OC)cc2c1NC(=O)CCN1CCCC(C)C1 (configuration not stated),1,86,86,100,4,92
Cc1ccc2[nH]c(=O)c(CN(Cc3cccnc3)Cc3nnnn3CCN3CCOCC3)cc2c1,6,99,90,114,-6,86
CCCC(=O)Nc1ccc(Br)cn1,9,96,109,99,-6,91
O=C(/C=C1\NC2(CCCC2)Cc2ccccc21)N1CCOCC1,-2,102,85,98,83*[fluorescence artefact?],93
O=C(Nc1nc(-c2ccncc2)cs1)c1ccc(S(=O)(=O)N2CCOCC2)cc1,-1,87,82,239*,-10,50
CC(=O)c1nnn(-c2nc(N)nc(N(c3ccccc3)c3ccccc3)n2)c1C,0,79,48,120,-12,86
CCC(C)(C)NC(=O)CN(C(=O)CNS(=O)(=O)c1ccc(C)cc1)c1ccc2c(c1)OCCO2,-5,97,71,126,12,98
Cc1nn(-c2ccccc2)c2sc(C(=O)N3CCCCC3)cc12,-3,91,66,95,-3,79
Cc1cnc(NC(=O)c2c(O)c3cccc4c3n(c2=O)CCC4)s1,3,97,5.7*,103,8,89
Cc1cccc(Nc2ncc3c(n2)CC(c2ccco2)CC3=O)c1 (configuration not stated),2,102,30*,96,-3,92
O=C(COCc1nc2ccccc2c(=O)[nH]1)NC1CCCC1,-1,99,96,115,1,85
COc1cc(NC(=O)c2ccco2)c(OC)cc1NC(=O)c1cc(OC)c(OC)c(OC)c1,8,107,24*,106,12,71
COc1ccccc1-c1nnc(Sc2nc([N+](=O)[O-])nn2C)o1,-12,64,2.8*,101,-11,59
COc1ccccc1-n1c(=O)oc2ccc(Cl)cc2c1=O,0,50,1.5*,126,-9,20*
COC(=O)Nc1sc2c(c1C(=O)NCc1ccco1)CCC2,-18,82,39*,101,-5,76
CC1=C(SCCC#N)S/C(=C2\SC(C)=C(SCCC#N)S2)S1,81*,100,26*,43,53*,19*
CN1CCN(S(=O)(=O)c2ccc(Br)c3nsnc23)CC1,2,89,2.9*,94,-12,101
Cn1cccc1-c1nc2ccc(NC(=O)c3ccc([N+](=O)[O-])cc3)cc2[nH]1,14,92,33*,98,11,90
Cc1occc1C(=O)NN=C1C2CC3CC(C2)CC1C3,-40,104,100,106,-7,110
COc1ccc(Cn2nnc3c(=O)[nH]c(C(=O)NCCc4ccc(F)cc4)nc32)cc1OC,-1,102,110,118,-5,103
Cc1ccccc1NC(=O)CSc1nc2c(c(-c3ccco3)c1C#N)CCCC2,24,104,74,290*[fluorescence artefact?],16,91
O=C(Nc1ccccc1)c1cc(N2CCOCC2)nc2ccccc12,15,102,65,103,3,90
O=C(c1ccc2nc(-c3ccco3)c(-c3ccco3)nc2c1)N1CCN(c2ncccn2)CC1,76*[fluorescence artefact?],102,65,26,86*[fluorescence artefact?],99
CC1(C(=O)NCc2cccnc2)CCC(=O)N1Cc1cccs1 (configuration not stated),-3,113,96,97,13,107
CC(C)OC(=O)c1nnc(Cc2ccc(F)cc2)o1,2,99,106,78,21,101
